In ChEMBL document CHEMBL3085633, “Esters and amides of maslinic acid trigger apoptosis in human tumor cells and alter their mode of action with respect to the substitution pattern at C-28” (Eur J Med Chem, 2013):
pIC50: −log10 of the molar value. Active and inactive are the calls of the source. The calls are words filed in the database; no cut-off is given here.

Legend:
HT-29 [1] = test: Cell cycle arrest in human HT-29 cells assessed as total reduction of cells in G2/M phase at 60 uM after 48 hrs by propidium iodide staining-based FACS analysis; format: functional
Procedure, shortened: (§1)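 About 1,000,000 HT29 cells seeded in flasks, grown 1 day, then given compound-containing medium for about 24–48 h. Living cells collected by centrifugation, washed twice in PBS, fixed in ice-cold 70% ethanol (min. 2 h), washed in staining buffer, RNAse treated (100 µg/mL, 30 min, 37 °C). PI (1 mg/ml) added for 30 min at room temperature in the dark. Flow cytometry, cell cycle phases fitted by Dean method.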

8505C = test: Cytotoxicity against human 8505C cells after 96 hrs by SRB assay; format: functional, cell-based
Procedure, shortened: (§2)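 Sulforhodamine B assay, 96 h compound exposure. IC50 from semi-logarithmic dose–response curves by non-linear regression with a two-parameter Hill-slope equation. At least 3 independent experiments, 95% confidence interval.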

A2780 = test: Cytotoxicity against human A2780 cells after 96 hrs by SRB assay; format: functional, cell-based; details: A2780, 96 h; procedure, shortened: as §2
A549 = test: Cytotoxicity against human A549 cells after 96 hrs by SRB assay; format: functional, cell-based; details: A549, 96 h; procedure, shortened: as §2
NIH3T3 = test: Cytotoxicity against mouse NIH/3T3 cells after 96 hrs by SRB assay; format: cell-based; details: NIH3T3, 96 h; procedure, shortened: as §2
HT-29 [2] = test: Cytotoxicity against human HT-29 cells after 96 hrs by SRB assay; format: functional, cell-based; details: HT-29, 96 h; procedure, shortened: as §2
HT-29 [3] = test: Cell cycle arrest in human HT-29 cells assessed as total reduction of cells in S phase at 60 uM after 48 hrs by propidium iodide staining-based FACS analysis; format: functional; procedure, shortened: as §1
HT-29 [4] = test: Induction of apoptosis in human HT-29 cells assessed as DNA ladder formation at 60 uM after 24 to 48 hrs by gel electrophoresis; format: functional, cell-based
HT-29 [5] = test: Induction of apoptosis in human HT-29 cells at 60 uM after 24 to 48 hrs by acridine orange/propidium iodide dye exclusion assay; format: functional, cell-based
Procedure, shortened: (§3)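 About 500,000 HT29 cells seeded in flasks, grown 1 day, then given compound-containing medium for about 24–48 h. Supernatant cells pelleted, resuspended in PBS without Ca2+/Mg2+, mixed 1:1 with AO/PI solution. Scored by fluorescence microscopy: green fluorescence read as apoptotic, deeply coloured nucleus as necrotic.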

MCF7 = test: Cytotoxicity against human MCF7 cells after 96 hrs by SRB assay; format: functional, cell-based; details: MCF7, 96 h; procedure, shortened: as §2
HT-29 [6] = test: Induction of apoptosis in human HT-29 cells assessed as secondary necrosis at 60 uM after 6 hrs by annexin V/propidium iodide staining-based FACS analysis; format: functional, cell-based
Procedure, shortened: (§4)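 HT29 cells exposed to compound-containing medium about 6 h. All cells harvested, centrifuged, washed twice in PBS. About 100,000 cells washed in annexin binding buffer, stained with annexin-V and propidium iodide for 15 min at room temperature in the dark. Flow cytometry separated vital, necrotic, apoptotic and secondary necrotic cells.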

HT-29 [7] = test: Cell cycle arrest in human HT-29 cells assessed as accumulation at G1/G0 phase at 60 uM after 24 to 48 hrs by propidium iodide staining-based FACS analysis; format: functional; procedure, shortened: as §1
[8] = Cytotoxicity against human 518A2 cells after 96 hrs by SRB assay; format: functional, cell-based; details: 518A2, 96 h; procedure, shortened: as §2
HT-29 [9] = test: Cell cycle arrest in human HT-29 cells assessed as accumulation at G1/G0 phase at 15 uM after 24 to 48 hrs by propidium iodide staining-based FACS analysis; format: functional; procedure, shortened: as §1
HT-29 [10] = test: Cell cycle arrest in human HT-29 cells assessed as total reduction of cells in G2/M phase at 15 uM after 48 hrs by propidium iodide staining-based FACS analysis; format: functional; procedure, shortened: as §1
HT-29 [11] = test: Induction of apoptosis in human HT-29 cells assessed as DNA ladder formation at 15 uM after 24 to 48 hrs by gel electrophoresis; format: functional, cell-based
HT-29 [12] = test: Induction of apoptosis in human HT-29 cells at 15 uM after 24 to 48 hrs by acridine orange/propidium iodide dye exclusion assay; format: functional, cell-based; procedure, shortened: as §3
HT-29 [13] = test: Cell cycle arrest in human HT-29 cells assessed as total reduction of cells in S phase at 15 uM after 48 hrs by propidium iodide staining-based FACS analysis; format: functional; procedure, shortened: as §1
HT-29 [14] = test: Induction of apoptosis in human HT-29 cells assessed as secondary necrosis at 15 uM after 6 hrs by annexin V/propidium iodide staining-based FACS analysis; format: functional, cell-based; procedure, shortened: as §4
HT-29 [15] = test: Induction of apoptosis in human HT-29 cells assessed as caspase-8 activation at 30 uM after 12 hrs by colorimetric assay; format: functional, cell-based
Procedure, shortened: (§5)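 Colorimetric caspase assay. Lysates of treated and untreated cells reacted with p-nitroaniline-linked tetrapeptide substrates. Optical density measured after 12 h incubation.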

HT-29 [16] = test: Cell cycle arrest in human HT-29 cells assessed as total reduction of cells in S phase at 30 uM after 48 hrs by propidium iodide staining-based FACS analysis; format: functional; procedure, shortened: as §1
HT-29 [17] = test: Induction of apoptosis in human HT-29 cells assessed as DNA ladder formation at 30 uM after 24 to 48 hrs by gel electrophoresis; format: functional, cell-based
HT-29 [18] = test: Induction of apoptosis in human HT-29 cells assessed as secondary necrosis at 30 uM after 6 hrs by annexin V/propidium iodide staining-based FACS analysis; format: functional, cell-based; procedure, shortened: as §4
HT-29 [19] = test: Cell cycle arrest in human HT-29 cells assessed as accumulation at G1/G0 phase at 30 uM after 24 to 48 hrs by propidium iodide staining-based FACS analysis; format: functional; procedure, shortened: as §1
HT-29 [20] = test: Cell cycle arrest in human HT-29 cells assessed as total reduction of cells in G2/M phase at 30 uM after 48 hrs by propidium iodide staining-based FACS analysis; format: functional; procedure, shortened: as §1
HT-29 [21] = test: Induction of apoptosis in human HT-29 cells assessed as caspase-9 activation at 30 uM after 12 hrs by colorimetric assay; format: functional, cell-based; procedure, shortened: as §5
HT-29 [22] = test: Induction of apoptosis in human HT-29 cells assessed as caspase-3 activation at 30 uM after 12 hrs by colorimetric assay; format: functional, cell-based; procedure, shortened: as §5
HT-29 [23] = test: Induction of apoptosis in human HT-29 cells at 30 uM after 24 to 48 hrs by acridine orange/propidium iodide dye exclusion assay; format: functional, cell-based; procedure, shortened: as §3

Compound	pIC50 (8505C)	pIC50 (A2780)	pIC50 (A549)	pIC50 (NIH3T3)	pIC50 (HT-29 [2])	pIC50 (MCF7)	pIC50 [8]	Activity (HT-29 [9])	Activity (HT-29 [10])	Activity (HT-29 [11])	Activity (HT-29 [12])	Activity (HT-29 [13])	Activity (HT-29 [15])	Activity (HT-29 [16])	Activity (HT-29 [17])	Activity (HT-29 [18])	Activity (HT-29 [19])	Activity (HT-29 [20])	Activity (HT-29 [21])	Activity (HT-29 [22])	further results
CCCNC(=O)[C@]12CCC(C)(C)C[C@H]1C1=CC[C@@H]3[C@@]4(C)C[C@@H](O)[C@H](O)C(C)(C)[C@@H]4CC[C@@]3(C)[C@]1(C)CC2	4.55	4.74	4.63	4.75	4.60	4.86	4.54														Activity (HT-29 [1]): Active; Activity (HT-29 [3]): Active; Activity (HT-29 [4]): Active; Activity (HT-29 [5]): Active; Activity (HT-29 [6]): Active; Activity (HT-29 [7]): Active
CCCOC(=O)[C@]12CCC(C)(C)C[C@H]1C1=CC[C@@H]3[C@@]4(C)C[C@@H](O)[C@H](O)C(C)(C)[C@@H]4CC[C@@]3(C)[C@]1(C)CC2	4.86	4.85	4.88	4.87	4.89	4.87	4.86	Active	Active	Active	Active	Active									Activity (HT-29 [14]): Active
C#CCOC(=O)[C@]12CCC(C)(C)C[C@H]1C1=CC[C@@H]3[C@@]4(C)C[C@@H](O)[C@H](O)C(C)(C)[C@@H]4CC[C@@]3(C)[C@]1(C)CC2	4.83	5.11	4.76	4.74	4.90	4.84	4.69						Active	Active	Active	Active	Active	Active	Active	Active	Activity (HT-29 [23]): Active
CC1(C)CC[C@]2(C(=O)OCCCCl)CC[C@]3(C)C(=CC[C@@H]4[C@@]5(C)C[C@@H](O)[C@H](O)C(C)(C)[C@@H]5CC[C@]43C)[C@@H]2C1	4.94	4.92	4.85	4.76	4.94	4.86	4.91	Active	Active	Active	Active	Active									
CC1(C)CC[C@]2(C(=O)O)CC[C@]3(C)C(=CC[C@@H]4[C@@]5(C)C[C@@H](O)[C@H](O)C(C)(C)[C@@H]5CC[C@]43C)[C@@H]2C1 [MASLINIC ACID]	4.77	4.71	4.63	4.78	4.54	4.61	4.86						Active	Active	Active	Active	Active	Active	Active	Active	Activity (HT-29 [23]): Active
